These results are taken from paper PMC3544278 (Journal of Medicinal Chemistry, 2012).

One series deals with T1, FAAH (Rattus norvegicus, UniProt P97612).
T1 sequence (P97612 1-579): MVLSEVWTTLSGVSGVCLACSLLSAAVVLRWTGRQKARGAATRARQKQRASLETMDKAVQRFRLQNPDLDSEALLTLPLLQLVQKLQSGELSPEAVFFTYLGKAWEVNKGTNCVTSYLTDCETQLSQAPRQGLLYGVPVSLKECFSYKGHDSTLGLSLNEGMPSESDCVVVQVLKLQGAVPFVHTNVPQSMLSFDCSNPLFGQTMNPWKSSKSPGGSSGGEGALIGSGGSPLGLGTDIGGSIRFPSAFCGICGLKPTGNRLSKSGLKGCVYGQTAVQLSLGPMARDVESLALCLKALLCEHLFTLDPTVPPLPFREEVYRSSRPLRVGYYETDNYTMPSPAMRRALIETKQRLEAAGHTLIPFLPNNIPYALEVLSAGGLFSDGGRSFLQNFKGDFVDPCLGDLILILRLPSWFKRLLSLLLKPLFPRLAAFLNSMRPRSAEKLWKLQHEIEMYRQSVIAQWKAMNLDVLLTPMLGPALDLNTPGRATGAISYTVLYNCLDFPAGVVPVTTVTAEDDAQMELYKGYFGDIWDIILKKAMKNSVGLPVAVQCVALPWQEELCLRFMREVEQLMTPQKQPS
As to the kind of experiment: Irreversible binding of [11C]-radiotracers to FAAH in rat brain parenchyma. The format is in vivo.

Series [1] can be described thus: Biodistribution of [11C]-radiotracers in rat brain. The following applies: mean (n = 5) ± SD. The format is in vivo. A digest of the protocol:
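Conscious restrained rats (n = 5/time point) received 30–60 MBq [11C]-radiotracer (70–170 GBq/μmol; 0.3–0.8 nmol) iv by tail vein in buffered saline with 0.5% Tween 80. After decapitation, brain regions were excised, blotted, weighed, gamma-counted and decay-corrected against injected-dose standards. SUV = %ID/g […] body weight (kg). Blocking groups got an FAAH inhibitor (2 mg/kg ip, saline/Tween 80) or vehicle 30 min before. Student's t test.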

Marks after values point to notes of the source that are not given here.

In the case of `O=C(NC1CCCCC1)Oc1cc(O)cc(-c2ccccc2)c1` [[^11C]1, [^11C-carbonyl]N-cyclohexyl-5-hydroxy[1,1′-biphenyl]-3-ylcarbamic acid ester], the “% bound (irreversibly) at 60 min postinjection” value on FAAH is “about 90%”. Also, in series [1] (2 min post iv injection), the “Regional brain uptake, cortex (2 min)” value turned out to be 2.40 ± 0.18 SUV and the “Regional brain uptake, hypothalamus (2 min)” value was 1.61 ± 0.23 SUV. Moreover, in series [1] (40 min post iv injection), the “Regional brain uptake, cortex (40 min)” value was found to be 2.49 ± 0.25 SUV and the “Regional brain uptake, hypothalamus (40 min)” value was found to be 1.14 ± 0.13 SUV. For the same compound, the “Regional brain uptake, cortex (40 min, blocked)” value in series [1] (40 min post iv injection, pretreated with compound 2 (2 mg/kg, ip)) is given as 0.36 ± 0.04 ^b SUV.
